Tests used:
[1] = biological target: T1, A disintegrin and metalloproteinase with thrombospondin motifs 4 (Homo sapiens, UniProt O75173); experiment: Inhibition of ADAMTS-4 assessed as substrate cleavage after 16 hrs by fluorescence assay
T1 sequence (O75173 whole entry): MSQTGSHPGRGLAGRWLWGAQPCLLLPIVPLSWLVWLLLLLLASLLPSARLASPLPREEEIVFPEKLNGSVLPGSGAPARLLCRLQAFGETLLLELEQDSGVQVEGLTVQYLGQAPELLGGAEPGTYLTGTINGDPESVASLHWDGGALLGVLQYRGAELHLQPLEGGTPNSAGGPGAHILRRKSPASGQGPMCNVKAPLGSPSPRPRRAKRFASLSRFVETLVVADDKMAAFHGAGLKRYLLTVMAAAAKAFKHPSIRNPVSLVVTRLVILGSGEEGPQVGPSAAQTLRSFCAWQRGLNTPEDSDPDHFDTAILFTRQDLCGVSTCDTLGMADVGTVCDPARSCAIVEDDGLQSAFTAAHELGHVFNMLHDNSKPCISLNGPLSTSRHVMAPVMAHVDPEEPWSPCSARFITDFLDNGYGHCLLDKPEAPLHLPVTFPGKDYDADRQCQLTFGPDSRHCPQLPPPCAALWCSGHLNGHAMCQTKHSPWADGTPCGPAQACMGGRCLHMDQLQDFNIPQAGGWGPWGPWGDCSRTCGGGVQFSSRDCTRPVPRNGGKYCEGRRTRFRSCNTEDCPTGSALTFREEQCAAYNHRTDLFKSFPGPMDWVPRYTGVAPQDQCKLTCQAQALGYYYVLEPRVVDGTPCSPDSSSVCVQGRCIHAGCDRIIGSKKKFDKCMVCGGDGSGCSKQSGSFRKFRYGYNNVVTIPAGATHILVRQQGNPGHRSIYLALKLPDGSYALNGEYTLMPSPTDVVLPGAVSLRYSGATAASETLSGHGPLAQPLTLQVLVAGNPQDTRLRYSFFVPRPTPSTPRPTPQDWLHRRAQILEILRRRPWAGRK
How it was run: (§1)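 Enzyme inhibition IC50s derived from at least six measurements, standard errors normally <5% within an assay; a standard compound run to keep assay-to-assay variability within twofold.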

[2] = biological target: T2, A disintegrin and metalloproteinase with thrombospondin motifs 5 (Homo sapiens, UniProt Q9UNA0); experiment: Inhibition of ADAMTS-5 assessed as substrate cleavage after 16 hrs by fluorescence assay; how it was run: as §1
T2 sequence (Q9UNA0 whole entry): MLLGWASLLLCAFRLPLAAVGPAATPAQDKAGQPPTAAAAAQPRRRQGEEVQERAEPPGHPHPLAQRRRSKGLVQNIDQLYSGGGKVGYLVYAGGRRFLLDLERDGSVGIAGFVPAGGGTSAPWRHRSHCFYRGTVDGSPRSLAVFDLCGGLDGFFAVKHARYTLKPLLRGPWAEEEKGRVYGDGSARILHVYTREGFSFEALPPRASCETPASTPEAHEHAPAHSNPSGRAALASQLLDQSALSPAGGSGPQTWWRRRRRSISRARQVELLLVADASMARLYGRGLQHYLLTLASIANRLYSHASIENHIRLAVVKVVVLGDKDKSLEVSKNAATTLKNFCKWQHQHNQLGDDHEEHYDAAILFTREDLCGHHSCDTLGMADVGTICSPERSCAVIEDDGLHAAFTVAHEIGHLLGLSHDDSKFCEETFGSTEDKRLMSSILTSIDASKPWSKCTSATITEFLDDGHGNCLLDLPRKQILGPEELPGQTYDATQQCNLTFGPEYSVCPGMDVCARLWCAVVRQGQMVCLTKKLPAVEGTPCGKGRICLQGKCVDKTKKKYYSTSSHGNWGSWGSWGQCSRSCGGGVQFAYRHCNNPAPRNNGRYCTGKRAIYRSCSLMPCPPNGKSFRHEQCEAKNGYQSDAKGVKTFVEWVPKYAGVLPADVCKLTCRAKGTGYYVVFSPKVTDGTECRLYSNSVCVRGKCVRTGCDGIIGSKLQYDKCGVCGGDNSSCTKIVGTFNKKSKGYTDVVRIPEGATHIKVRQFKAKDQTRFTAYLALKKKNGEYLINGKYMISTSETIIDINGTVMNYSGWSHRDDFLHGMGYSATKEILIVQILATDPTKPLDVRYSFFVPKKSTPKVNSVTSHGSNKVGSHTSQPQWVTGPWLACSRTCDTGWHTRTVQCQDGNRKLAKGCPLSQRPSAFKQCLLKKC

Collagenase 3 = Collagenase 3 (Homo sapiens, UniProt P45452); experiment: Inhibition of recombinant human MMP-13 assessed as substrate cleavage after 20 hrs by fluorescence assay; how it was run: as §1
[3] = biological target: Matrix metalloproteinase-14 (Homo sapiens, UniProt P50281); experiment: Inhibition of recombinant human MMP-14 assessed as substrate cleavage after 20 hrs by fluorescence assay; how it was run: as §1
Interstitial collagenase = biological target: T3, Interstitial collagenase (Homo sapiens, UniProt P03956); experiment: Inhibition of recombinant human MMP-1 assessed as substrate cleavage after 20 hrs by fluorescence assay; how it was run: as §1
T3 sequence (P03956 whole entry): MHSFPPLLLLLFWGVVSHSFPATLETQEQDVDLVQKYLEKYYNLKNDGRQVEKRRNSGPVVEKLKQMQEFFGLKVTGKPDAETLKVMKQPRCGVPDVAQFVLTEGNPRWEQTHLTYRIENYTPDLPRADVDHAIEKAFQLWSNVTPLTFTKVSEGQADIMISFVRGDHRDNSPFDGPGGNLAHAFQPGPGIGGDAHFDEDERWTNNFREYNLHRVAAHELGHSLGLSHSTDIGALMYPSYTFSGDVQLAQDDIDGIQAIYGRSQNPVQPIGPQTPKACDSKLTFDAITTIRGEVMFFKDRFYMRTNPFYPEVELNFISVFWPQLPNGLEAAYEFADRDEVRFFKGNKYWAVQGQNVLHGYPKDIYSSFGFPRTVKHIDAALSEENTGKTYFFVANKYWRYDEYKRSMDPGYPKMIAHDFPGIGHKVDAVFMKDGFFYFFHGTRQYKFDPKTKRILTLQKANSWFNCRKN

[4] = biological target: 72 kDa type IV collagenase (Homo sapiens, UniProt P08253); experiment: Inhibition of recombinant human MMP-2 assessed as substrate cleavage after 20 hrs by fluorescence assay; how it was run: as §1
Chain of 72 kDa type IV collagenase (P08253 whole entry): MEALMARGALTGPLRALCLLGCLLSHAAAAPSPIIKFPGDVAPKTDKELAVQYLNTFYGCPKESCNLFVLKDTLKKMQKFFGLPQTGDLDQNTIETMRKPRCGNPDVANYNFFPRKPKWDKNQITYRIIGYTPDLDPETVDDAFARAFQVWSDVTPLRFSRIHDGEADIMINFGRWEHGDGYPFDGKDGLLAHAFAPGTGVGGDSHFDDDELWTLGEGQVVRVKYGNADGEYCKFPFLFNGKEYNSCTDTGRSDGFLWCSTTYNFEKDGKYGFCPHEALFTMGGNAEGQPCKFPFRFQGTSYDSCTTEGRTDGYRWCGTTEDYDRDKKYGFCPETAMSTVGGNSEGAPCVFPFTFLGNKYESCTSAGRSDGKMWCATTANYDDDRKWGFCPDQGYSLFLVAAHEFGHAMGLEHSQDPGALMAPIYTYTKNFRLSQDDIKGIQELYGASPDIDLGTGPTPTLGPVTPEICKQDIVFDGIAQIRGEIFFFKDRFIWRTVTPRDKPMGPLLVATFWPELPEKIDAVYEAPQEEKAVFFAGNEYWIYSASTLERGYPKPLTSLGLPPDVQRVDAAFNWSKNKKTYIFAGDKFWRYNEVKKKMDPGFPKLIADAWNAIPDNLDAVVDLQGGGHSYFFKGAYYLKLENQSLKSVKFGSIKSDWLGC

[5] = biological target: Matrix metalloproteinase-9 (Homo sapiens, UniProt P14780); experiment: Inhibition of recombinant human MMP-9 assessed as substrate cleavage after 20 hrs by fluorescence assay; how it was run: as §1
Chain of Matrix metalloproteinase-9 (P14780 whole entry): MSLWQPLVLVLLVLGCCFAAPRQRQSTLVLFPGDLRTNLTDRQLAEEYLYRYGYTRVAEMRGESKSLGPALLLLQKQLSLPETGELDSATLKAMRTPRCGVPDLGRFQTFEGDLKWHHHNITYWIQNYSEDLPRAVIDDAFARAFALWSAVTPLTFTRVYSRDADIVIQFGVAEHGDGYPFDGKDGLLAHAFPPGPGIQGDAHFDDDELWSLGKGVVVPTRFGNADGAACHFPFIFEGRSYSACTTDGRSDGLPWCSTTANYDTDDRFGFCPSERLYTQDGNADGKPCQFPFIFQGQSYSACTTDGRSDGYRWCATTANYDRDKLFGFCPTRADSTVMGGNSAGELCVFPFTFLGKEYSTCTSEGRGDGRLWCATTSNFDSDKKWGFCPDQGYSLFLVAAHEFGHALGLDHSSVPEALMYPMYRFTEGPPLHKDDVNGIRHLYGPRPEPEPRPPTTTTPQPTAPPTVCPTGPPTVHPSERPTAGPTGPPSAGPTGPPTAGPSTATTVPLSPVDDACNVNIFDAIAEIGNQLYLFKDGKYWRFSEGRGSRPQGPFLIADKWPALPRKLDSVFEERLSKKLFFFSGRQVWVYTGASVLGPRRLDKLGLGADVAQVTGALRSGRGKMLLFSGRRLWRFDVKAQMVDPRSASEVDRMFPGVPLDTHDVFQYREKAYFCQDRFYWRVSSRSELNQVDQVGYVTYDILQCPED

[6] = Intrinsic clearance in human liver microsomes; type: ADME, Microsome
How it was run: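 Human liver microsome metabolism; intrinsic clearance expressed as μL/min/mg, reported as mean of eight separate experiments.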

Row | SMILES | IC50 [1] [nM] | IC50 [2] [nM] | IC50 (Collagenase 3) [nM] | IC50 [3] [nM] | IC50 (Interstitial collagenase) [nM] | IC50 [4] [nM] | IC50 [5] [nM] | microsomal CLint [6] [µL/min/mg]
1 | O=CN(O)C1(CS(=O)(=O)N2CCC(CCc3ccccc3)CC2)CCOCC1 | 470 | 1700 | 260 | 1200 | > 10000 | 150 | 670 | 8.8
2 | Cc1cccnc1CCC1CCN(S(=O)(=O)CC2(N(O)C=O)CCOCC2)CC1 | 100 | 580 | 1100 | 2900 | > 10000 | 1100 | 8500 | 3.8
3 | Cc1ccncc1CCC1CCN(S(=O)(=O)CC2(N(O)C=O)CCOCC2)CC1 | 110 | 630 | 5900 | > 7200 | > 10000 | 3500 | > 10000 | 3.4
4 | CC(=O)N1CCC(CS(=O)(=O)N2CCC(CCc3c(C)noc3C)CC2)(N(O)C=O)CC1 | 24 | 820 | > 10000 | > 10000 | > 10000 | > 10000 | > 10000 | < 2
5 | Cc1cc(Cl)ccc1CCC1CCN(S(=O)(=O)CC2(N(O)C=O)CCOCC2)CC1 | 2.7 | 65 | 780 | > 10000 | > 10000 | 1400 | 1200 | –
6 | O=CN(O)C1(CS(=O)(=O)N2CCC(CCc3ccc(F)cc3C(F)(F)F)CC2)CCN(C(=O)C2CCC2)CC1 | 8.7 | 61 | – | – | – | – | – | –
7 | CS(=O)(=O)c1ccc(CCC2CCN(S(=O)(=O)CC3(N(O)C=O)CCOCC3)CC2)c(C2CC2)c1 | 1.4 | 950 | > 10000 | > 10000 | > 10000 | > 10000 | > 10000 | 3.7
8 | Cc1ccccc1CCC1CCN(S(=O)(=O)CC2(N(O)C=O)CCN(C(=O)C3CCC3)CC2)CC1 | 4.1 | 13 | – | – | – | – | – | –
9 | Cc1noc(C)c1CCC1CCN(S(=O)(=O)CC2(N(O)C=O)CCCCCC2)CC1 | 48 | 1500 | > 10000 | > 10000 | > 10000 | > 10000 | > 10000 | 59
10 | Cc1noc(C)c1CCC1CCN(S(=O)(=O)CC2(N(O)C=O)CCN(C(=O)N3CCC3)CC2)CC1 | 11 | 480 | > 10000 | > 10000 | > 10000 | > 10000 | > 10000 | 31
11 | Cc1cc(Cl)ccc1CCC1CCN(S(=O)(=O)CC2(N(O)C=O)CCN(C(=O)C3CCC3)CC2)CC1 | 1.2 | 20 | – | – | – | – | – | –
12 | Cc1cnc(C)c(CCC2CCN(S(=O)(=O)CC3(N(O)C=O)CCOCC3)CC2)c1 | 380 | 5200 | 8400 | > 10000 | > 10000 | > 10000 | > 10000 | –
13 | Cc1noc(C)c1CCC1CCN(S(=O)(=O)CC2(N(O)C=O)CCN(S(C)(=O)=O)CC2)CC1 | 29 | 310 | 4600 | > 10000 | > 10000 | > 10000 | > 10000 | 6.5
14 | Cc1noc(C)c1CCC1CCN(S(=O)(=O)CC2(N(O)C=O)CCC2)CC1 | 51 | 1500 | > 10000 | > 10000 | > 10000 | > 10000 | > 10000 | 3.3
15 | Cc1noc(C)c1CCC1CCN(S(=O)(=O)CC2(N(O)C=O)CCCC2)CC1 | 52 | 1900 | > 10000 | > 10000 | > 10000 | > 10000 | > 10000 | –
16 | Cc1cc(C(F)(F)F)ccc1CCC1CCN(S(=O)(=O)CC2(N(O)C=O)CCN(C(=O)C3CCC3)CC2)CC1 | 1.2 | 79 | – | – | – | – | – | –
17 | Cc1noc(C)c1CCC1CCN(S(=O)(=O)CC2(N(O)C=O)CCCCC2)CC1 | 20 | 850 | > 4100 | > 7500 | > 10000 | > 10000 | > 10000 | –
18 | Cc1cc(F)ccc1CCC1CCN(S(=O)(=O)CC2(N(O)C=O)CCN(C(=O)C3CCC3)CC2)CC1 | 1.9 | 11 | – | – | – | – | – | –
19 | Cc1cc(C)c(CCC2CCN(S(=O)(=O)CC3(N(O)C=O)CCOCC3)CC2)cn1 | 130 | 1400 | > 10000 | > 10000 | > 10000 | 7600 | 8900 | –
